Publication PMC10975593 (ACS Omega, 2024)
Like-named read-outs stand apart in the source and are kept apart here.

Experiments:
[1] = system: SK-MEL-5; test: NCI 60-cell line screen; type: cell-based, human; settings: for GI50 / IC50 / CC50: Homo sapiens; for GI50 / IC50: SK-MEL-5; for CC50: SK-MEL-5, read-out: LC50; for TGI: SK-MEL-5, melanoma
Method in brief: (§1)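 Test compounds were submitted to the National Cancer Institute and run under NCI's standard 60-cell-line protocols. Read-outs were taken from percent-growth versus log-concentration curves.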

[2] = system: A549 cancer cell line; test: MTT assay; type: cell-based; settings: Homo sapiens, A549, 72 h; for inhibition at 100 µM: read-out: experimental % of inhibition on A549 cancer cell line
Method in brief: (§2)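 A549 in DMEM and MCF-7 in RPMI, each with 10% heat-inactivated FBS, 1% penicillin/streptomycin and 2 mmol/L glutamine at 37 °C, 5% CO2. Seeded at 2000 (A549) or 10,000 (MCF-7) cells/well and attached 24 h. Then 72 h with test compound at varying concentrations. MTT (5 mg/mL stock) added for 4 h at 37 °C, formazan dissolved in DMSO, absorbance read at 450/540 nm. Triplicates in three separate experiments.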

[3] = system: TK-10; test: NCI 60-cell line screen; type: cell-based, human; settings: for GI50 / IC50 / CC50: Homo sapiens; for GI50 / IC50: TK-10; for CC50: TK-10, read-out: LC50; for TGI: TK-10, renal cancer
Method in brief: as §1

[4] = system: M14; test: NCI 60-cell line screen; type: cell-based, human; settings: for GI50 / IC50 / CC50: Homo sapiens; for GI50 / IC50: M14; for CC50: M14, read-out: LC50; for TGI: M14, melanoma
[5] = system: MCF-7 and A549 cancer cell lines; test: MTT assay, range over both cell lines; type: cell-based; settings: read-out: IC50 values, range
Method in brief: as §2

[6] = system: KM12; test: NCI 60-cell line screen; type: cell-based, human; settings: for GI50 / IC50 / CC50: Homo sapiens; for GI50 / IC50: KM12; for CC50: KM12, read-out: LC50; for TGI: KM12, colon cancer
[7] = system: NCI-H226; test: NCI 60-cell line screen; type: cell-based, human; settings: for GI50 / IC50 / CC50: Homo sapiens; for GI50 / IC50: NCI-H226; for CC50: NCI-H226, read-out: LC50; for TGI: NCI-H226, non-small cell lung cancer
[8] = system: MDA-MB-231/ATCC; test: NCI 60-cell line screen; type: cell-based, human; settings: for GI50 / IC50 / CC50: Homo sapiens; for GI50 / IC50: MDA-MB-231; for CC50: MDA-MB-231, read-out: LC50; for TGI: MDA-MB-231/ATCC, breast cancer
[9] = system: SK-MEL-28; test: NCI 60-cell line screen; type: cell-based, human; settings: for GI50 / IC50 / CC50: Homo sapiens; for GI50 / IC50: SK-MEL-28; for CC50: SK-MEL-28, read-out: LC50; for TGI: SK-MEL-28, melanoma
Method in brief: as §1

[10] = system: HT29; test: NCI 60-cell line screen; type: cell-based, human; settings: for TGI: HT29, colon cancer; for GI50 / IC50 / CC50: Homo sapiens; for GI50 / IC50: HT-29; for CC50: HT-29, read-out: LC50
[11] = system: MDA-MB-468; test: NCI 60-cell line screen; type: cell-based, human; settings: for GI50 / IC50 / CC50: Homo sapiens; for GI50 / IC50: MDA-MB-468; for CC50: MDA-MB-468, read-out: LC50; for TGI: MDA-MB-468, breast cancer
[12] = system: UACC-62; test: NCI 60-cell line screen; type: cell-based, human; settings: for GI50 / IC50 / CC50: Homo sapiens; for GI50 / IC50: UACC-62; for CC50: UACC-62, read-out: LC50; for TGI: UACC-62, melanoma
Method in brief: as §1

[13] = system: EKVX; test: NCI 60-cell line screen; type: cell-based, human; settings: for GI50 / IC50 / CC50: Homo sapiens; for CC50: read-out: LC50; for TGI: non-small cell lung cancer
[14] = system: MCF-7; test: NCI 60-cell line screen; type: cell-based, human; settings: for GI50 / IC50 / CC50: Homo sapiens; for GI50 / IC50: MCF7; for CC50: MCF7, read-out: LC50; for TGI: MCF-7, breast cancer
[15] = system: MDA-MB-435; test: NCI 60-cell line screen; type: cell-based, human; settings: for GI50 / IC50 / CC50: Homo sapiens; for GI50 / IC50: MDA-MB-435; for CC50: MDA-MB-435, read-out: LC50; for TGI: MDA-MB-435, melanoma
[16] = molecular target: PIK3CA E542 K/PIK3R1 (p110 α E542 K/p85 α) (Homo sapiens, UniProt P42336, E542K); test: Kinase selectivity for OMS14; type: biochemical
Chain of PIK3CA E542 K/PIK3R1 (p110 α E542 K/p85 α) (P42336 whole entry E542K): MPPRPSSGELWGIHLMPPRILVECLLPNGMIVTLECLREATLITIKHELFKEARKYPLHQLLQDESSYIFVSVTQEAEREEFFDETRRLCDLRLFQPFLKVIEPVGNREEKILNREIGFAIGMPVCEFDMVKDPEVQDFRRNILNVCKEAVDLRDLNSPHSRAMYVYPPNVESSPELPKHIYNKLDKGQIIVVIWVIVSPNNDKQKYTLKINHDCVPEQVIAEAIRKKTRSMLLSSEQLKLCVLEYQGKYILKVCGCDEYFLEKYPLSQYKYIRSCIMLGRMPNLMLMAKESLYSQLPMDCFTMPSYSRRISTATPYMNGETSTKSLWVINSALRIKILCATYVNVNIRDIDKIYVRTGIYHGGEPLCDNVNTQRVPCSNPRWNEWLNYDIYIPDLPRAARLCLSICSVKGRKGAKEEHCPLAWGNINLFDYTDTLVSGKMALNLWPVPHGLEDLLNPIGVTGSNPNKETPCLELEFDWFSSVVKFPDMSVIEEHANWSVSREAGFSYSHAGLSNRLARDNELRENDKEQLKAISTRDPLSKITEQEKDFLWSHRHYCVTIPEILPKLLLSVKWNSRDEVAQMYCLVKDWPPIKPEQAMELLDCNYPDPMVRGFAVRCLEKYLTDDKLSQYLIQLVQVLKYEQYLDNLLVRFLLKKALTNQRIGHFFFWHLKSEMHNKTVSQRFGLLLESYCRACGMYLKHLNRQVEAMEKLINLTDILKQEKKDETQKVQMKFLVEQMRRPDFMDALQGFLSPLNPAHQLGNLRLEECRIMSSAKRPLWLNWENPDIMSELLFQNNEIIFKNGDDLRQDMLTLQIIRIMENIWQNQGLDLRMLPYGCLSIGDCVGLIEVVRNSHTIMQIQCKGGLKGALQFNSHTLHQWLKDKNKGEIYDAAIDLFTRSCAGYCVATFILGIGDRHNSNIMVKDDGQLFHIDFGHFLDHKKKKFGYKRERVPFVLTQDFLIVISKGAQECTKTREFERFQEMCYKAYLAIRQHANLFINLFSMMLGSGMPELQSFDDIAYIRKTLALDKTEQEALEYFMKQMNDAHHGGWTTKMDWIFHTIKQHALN
Chain of PIK3CA E542 K/PIK3R1 (p110 α E542 K/p85 α) (P27986 whole entry partner): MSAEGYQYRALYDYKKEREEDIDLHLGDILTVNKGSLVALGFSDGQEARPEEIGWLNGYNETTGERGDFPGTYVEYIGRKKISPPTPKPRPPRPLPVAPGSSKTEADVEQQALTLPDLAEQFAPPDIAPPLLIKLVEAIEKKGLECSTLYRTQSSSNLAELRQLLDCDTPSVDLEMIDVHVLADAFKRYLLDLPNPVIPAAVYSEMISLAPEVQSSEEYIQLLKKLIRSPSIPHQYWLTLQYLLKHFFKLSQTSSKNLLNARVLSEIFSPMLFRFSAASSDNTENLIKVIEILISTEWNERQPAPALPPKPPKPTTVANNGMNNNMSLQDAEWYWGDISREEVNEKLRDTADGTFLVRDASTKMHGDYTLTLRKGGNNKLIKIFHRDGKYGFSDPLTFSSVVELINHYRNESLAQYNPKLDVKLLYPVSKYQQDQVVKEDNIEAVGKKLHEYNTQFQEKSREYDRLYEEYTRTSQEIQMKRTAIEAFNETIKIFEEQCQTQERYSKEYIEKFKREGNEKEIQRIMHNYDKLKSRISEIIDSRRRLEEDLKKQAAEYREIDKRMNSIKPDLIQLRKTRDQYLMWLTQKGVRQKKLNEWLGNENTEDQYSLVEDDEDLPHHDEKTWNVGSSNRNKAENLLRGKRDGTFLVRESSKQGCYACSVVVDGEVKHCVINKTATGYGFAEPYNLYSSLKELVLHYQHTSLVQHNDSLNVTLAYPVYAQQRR

[17] = molecular target: CDK1/cyclin B (Homo sapiens, UniProt P06493); test: Kinase selectivity for OMS14; type: biochemical
Chain of CDK1/cyclin B (P06493 whole entry): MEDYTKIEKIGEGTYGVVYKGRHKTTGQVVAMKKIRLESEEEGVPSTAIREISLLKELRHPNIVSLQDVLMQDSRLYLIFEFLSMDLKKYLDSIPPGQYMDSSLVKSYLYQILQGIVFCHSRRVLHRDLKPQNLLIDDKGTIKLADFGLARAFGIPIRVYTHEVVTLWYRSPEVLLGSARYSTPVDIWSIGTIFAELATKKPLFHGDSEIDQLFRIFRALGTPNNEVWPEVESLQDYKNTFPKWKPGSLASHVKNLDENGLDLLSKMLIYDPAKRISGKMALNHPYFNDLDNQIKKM
Chain of CDK1/cyclin B (P14635 whole entry, further chain): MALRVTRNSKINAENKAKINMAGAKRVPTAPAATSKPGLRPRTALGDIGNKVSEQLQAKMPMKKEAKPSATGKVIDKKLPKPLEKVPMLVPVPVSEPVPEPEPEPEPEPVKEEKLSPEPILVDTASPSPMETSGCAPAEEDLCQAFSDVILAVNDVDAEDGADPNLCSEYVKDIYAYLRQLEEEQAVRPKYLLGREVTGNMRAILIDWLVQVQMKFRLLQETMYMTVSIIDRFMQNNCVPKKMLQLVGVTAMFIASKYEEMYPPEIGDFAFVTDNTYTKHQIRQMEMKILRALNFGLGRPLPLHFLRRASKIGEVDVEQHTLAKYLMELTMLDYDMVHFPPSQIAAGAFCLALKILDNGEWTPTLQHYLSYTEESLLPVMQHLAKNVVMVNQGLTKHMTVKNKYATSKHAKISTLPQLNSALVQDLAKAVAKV

[18] = molecular target: AKT1 (PKB α) (Homo sapiens, UniProt P31749); test: Kinase selectivity for OMS14; type: biochemical
Chain of AKT1 (PKB α) (P31749 whole entry): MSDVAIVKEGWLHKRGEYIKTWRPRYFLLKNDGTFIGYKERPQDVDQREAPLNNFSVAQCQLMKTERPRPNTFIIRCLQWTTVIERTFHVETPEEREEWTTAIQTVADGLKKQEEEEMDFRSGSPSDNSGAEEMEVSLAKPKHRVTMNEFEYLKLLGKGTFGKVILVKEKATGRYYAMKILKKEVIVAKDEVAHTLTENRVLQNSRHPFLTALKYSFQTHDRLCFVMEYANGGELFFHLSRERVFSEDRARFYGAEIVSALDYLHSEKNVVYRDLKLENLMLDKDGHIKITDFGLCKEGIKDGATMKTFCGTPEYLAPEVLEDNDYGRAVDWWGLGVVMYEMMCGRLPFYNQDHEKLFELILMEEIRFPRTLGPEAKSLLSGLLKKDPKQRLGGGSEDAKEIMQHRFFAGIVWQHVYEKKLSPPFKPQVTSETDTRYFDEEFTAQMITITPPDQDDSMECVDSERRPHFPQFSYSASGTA

[19] = molecular target: PKN2 (PRK2) (Homo sapiens, UniProt Q16513); test: Kinase selectivity for OMS14; type: biochemical
Chain of PKN2 (PRK2) (Q16513 whole entry): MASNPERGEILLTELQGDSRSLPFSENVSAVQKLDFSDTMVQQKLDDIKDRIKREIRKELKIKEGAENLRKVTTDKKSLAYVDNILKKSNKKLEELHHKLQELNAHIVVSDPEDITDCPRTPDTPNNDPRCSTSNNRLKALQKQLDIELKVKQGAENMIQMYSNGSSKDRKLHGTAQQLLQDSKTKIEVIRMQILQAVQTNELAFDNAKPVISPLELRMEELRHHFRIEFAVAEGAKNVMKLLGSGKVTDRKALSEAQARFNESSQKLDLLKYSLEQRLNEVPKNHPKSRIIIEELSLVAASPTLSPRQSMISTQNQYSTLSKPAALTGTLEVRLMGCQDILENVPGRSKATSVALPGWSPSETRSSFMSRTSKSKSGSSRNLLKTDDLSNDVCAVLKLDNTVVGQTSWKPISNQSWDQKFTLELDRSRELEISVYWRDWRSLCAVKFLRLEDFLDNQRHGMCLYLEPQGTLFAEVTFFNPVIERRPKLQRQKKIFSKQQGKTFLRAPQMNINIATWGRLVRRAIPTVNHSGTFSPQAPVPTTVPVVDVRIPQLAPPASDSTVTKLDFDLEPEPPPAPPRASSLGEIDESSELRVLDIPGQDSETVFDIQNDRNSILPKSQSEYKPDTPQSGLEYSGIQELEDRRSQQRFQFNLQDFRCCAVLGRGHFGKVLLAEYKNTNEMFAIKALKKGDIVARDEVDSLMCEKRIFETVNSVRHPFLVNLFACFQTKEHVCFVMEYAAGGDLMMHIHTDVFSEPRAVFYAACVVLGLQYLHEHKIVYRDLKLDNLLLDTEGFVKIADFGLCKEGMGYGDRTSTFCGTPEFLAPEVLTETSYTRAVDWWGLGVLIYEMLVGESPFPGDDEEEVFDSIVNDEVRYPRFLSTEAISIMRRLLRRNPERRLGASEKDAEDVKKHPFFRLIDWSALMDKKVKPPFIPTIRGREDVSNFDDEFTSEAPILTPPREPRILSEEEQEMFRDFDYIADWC

[20] = molecular target: PIK3CD/PIK3R1 (p110 δ/p85 α) (Homo sapiens, UniProt O00329); test: Kinase selectivity for OMS14; type: biochemical
Chain of PIK3CD/PIK3R1 (p110 δ/p85 α) (O00329 whole entry): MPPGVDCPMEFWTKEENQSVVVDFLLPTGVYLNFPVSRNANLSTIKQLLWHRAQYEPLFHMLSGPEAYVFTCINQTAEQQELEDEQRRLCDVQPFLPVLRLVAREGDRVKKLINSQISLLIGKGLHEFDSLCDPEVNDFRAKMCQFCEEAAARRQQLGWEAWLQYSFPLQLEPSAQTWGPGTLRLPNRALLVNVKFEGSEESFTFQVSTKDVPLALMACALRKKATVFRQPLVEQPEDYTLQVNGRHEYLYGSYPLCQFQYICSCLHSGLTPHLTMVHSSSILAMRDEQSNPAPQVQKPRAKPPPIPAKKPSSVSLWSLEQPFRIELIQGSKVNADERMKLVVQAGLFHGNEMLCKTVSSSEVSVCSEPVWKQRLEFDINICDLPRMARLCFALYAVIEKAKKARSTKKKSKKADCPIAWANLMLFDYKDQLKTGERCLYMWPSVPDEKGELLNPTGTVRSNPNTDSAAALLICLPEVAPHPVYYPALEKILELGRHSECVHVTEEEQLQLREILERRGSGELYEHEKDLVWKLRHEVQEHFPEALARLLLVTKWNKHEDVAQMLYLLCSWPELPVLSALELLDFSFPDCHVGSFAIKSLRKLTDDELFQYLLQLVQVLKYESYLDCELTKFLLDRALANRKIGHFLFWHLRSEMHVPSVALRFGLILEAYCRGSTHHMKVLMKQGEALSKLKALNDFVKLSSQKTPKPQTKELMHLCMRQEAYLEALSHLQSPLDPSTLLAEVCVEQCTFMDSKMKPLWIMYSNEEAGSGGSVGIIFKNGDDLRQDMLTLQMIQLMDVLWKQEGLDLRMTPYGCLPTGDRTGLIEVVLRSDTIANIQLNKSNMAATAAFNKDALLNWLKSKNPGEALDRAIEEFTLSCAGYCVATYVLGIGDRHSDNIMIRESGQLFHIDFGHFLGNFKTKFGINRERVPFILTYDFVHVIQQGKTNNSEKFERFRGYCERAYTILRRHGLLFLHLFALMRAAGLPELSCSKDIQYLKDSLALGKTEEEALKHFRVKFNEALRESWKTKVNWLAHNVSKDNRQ
Chain of PIK3CD/PIK3R1 (p110 δ/p85 α) (P27986 whole entry partner): as the sequence (P27986 whole entry partner) above

[21] = system: MCF-7 cancer cell line; test: MTT assay; type: cell-based; settings: Homo sapiens, MCF7, 72 h
Method in brief: as §2

[22] = read-out: % of inhibition (mean)
[23] = read-out: % of inhibition, point 1
[24] = read-out: % of inhibition, point 2

Work on `O=C(CNc1ccc([N+](=O)[O-])cc1)Nc1nc2ccccc2s1` [OMS5, N-(1,3-benzothiazol-2-yl)-2-(4-nitroanilino)acetamide] yielded a GI50 [1] of 1.6 µM, an IC50 [1] of 2.9 µM and a CC50 [1] of 5.5 µM. It also gave a TGI [1] of 3 µM, an IC50 [2] of 61 µM and an inhibition at 100 µM [2] of 64.2%. The GI50 [3] was 1.5 µM, the IC50 [3] was 10 µM and the CC50 [3] was > 100 µM. For the same molecule, the TGI [3] was 15 µM, the GI50 [4] was 0.9 µM and the IC50 [4] was 1.4 µM. It also gave a CC50 [4] of 6.5 µM, a TGI [4] of 2.5 µM and an IC50 [5] of 22.1 to 61 µM. The GI50 [6] was 1.2 µM, the IC50 [6] was 2.5 µM and the CC50 [6] was 52.5 µM. For the same molecule, the TGI [6] was 12 µM, the GI50 [7] was 0.6 µM and the IC50 [7] was 3 µM. The CC50 [7] was > 100 µM, the TGI [7] was 4.9 µM and the GI50 [8] was 1 µM. It also gave an IC50 [8] of 2.3 µM, a CC50 [8] of 8.3 µM and a TGI [8] of 2.9 µM. The GI50 [9] was 1.6 µM, the IC50 [9] was 3 µM and the CC50 [9] was 6.9 µM. It also gave a TGI [9] of 3.3 µM, a TGI [10] of 2.1 µM and a GI50 [10] of 0.5 µM. For the same molecule, the IC50 [10] was 0.7 µM, the CC50 [10] was 8.1 µM and the GI50 [11] was 0.4 µM. It also gave an IC50 [11] of 1.8 µM, a CC50 [11] of 5.3 µM and a TGI [11] of 1.8 µM. It also gave a GI50 [12] of 1.1 µM, an IC50 [12] of 2 µM and a CC50 [12] of 5.5 µM. It also gave a TGI [12] of 2.5 µM, a GI50 [13] of 1.1 µM and an IC50 [13] of 2.5 µM. The CC50 [13] was 26.9 µM, the TGI [13] was 4.2 µM and the GI50 [14] was 0.4 µM. For the same molecule, the IC50 [14] was 0.5 µM, the CC50 [14] was 74.1 µM and the TGI [14] was 10 µM. It also gave a GI50 [15] of 0.7 µM, an IC50 [15] of 1.3 µM and a CC50 [15] of 4.8 µM. The TGI [15] was 2 µM.
`O=C(CN1CCN(CC(=O)Nc2nc3ccccc3s2)CC1)Nc1ccc([N+](=O)[O-])cc1` [OMS14, N-(benzo[d]thiazol-2-yl)-2-(4-(2-((4-nitrophenyl)amino)-2-oxoethyl)piperazin-1-yl)acetamide] was tested, and the GI50 [1] was 1.7 µM, the IC50 [1] was 3.2 µM and the CC50 [1] was 6.3 µM. For the same molecule, the TGI [1] was 3.3 µM, the IC50 [2] was 26.1 µM and the inhibition at 100 µM [2] was 90.6%. For the same molecule, the GI50 [3] was 2.2 µM, the IC50 [3] was 6.2 µM and the CC50 [3] was > 100 µM. It also gave a TGI [3] of 7.1 µM, an inhibition at 100 µM [16, 22] of 34% and an inhibition at 100 µM [16, 23] of 33%. It also gave an inhibition at 100 µM [16, 24] of 36%, a GI50 [4] of 1.7 µM and an IC50 [4] of 3 µM. The CC50 [4] was 8.3 µM, the TGI [4] was 3.8 µM and the IC50 [5] was 22.1 to 61 µM. For the same molecule, the GI50 [6] was 2.9 µM, the IC50 [6] was 4.5 µM and the CC50 [6] was 74.1 µM. The TGI [6] was 13.5 µM, the GI50 [7] was 1.4 µM and the IC50 [7] was 3.5 µM. The CC50 [7] was > 100 µM, the TGI [7] was 4.2 µM and the inhibition at 100 µM [17, 22] was 24%. The inhibition at 100 µM [17, 23] was 23%, the inhibition at 100 µM [17, 24] was 25% and the inhibition at 100 µM [18, 22] was 14%. For the same molecule, the inhibition at 100 µM [18, 23] was 11%, the inhibition at 100 µM [18, 24] was 17% and the GI50 [8] was 1.9 µM. For the same molecule, the IC50 [8] was 3.9 µM, the CC50 [8] was 18.2 µM and the TGI [8] was 4.7 µM. It also gave a GI50 [9] of 2.1 µM, an IC50 [9] of 4 µM and a CC50 [9] of 23.4 µM. For the same molecule, the TGI [9] was 6.2 µM, the TGI [10] was 3.6 µM and the GI50 [10] was 1.3 µM. For the same molecule, the IC50 [10] was 2.1 µM, the CC50 [10] was 10.2 µM and the inhibition at 100 µM [19, 22] was 10%. The inhibition at 100 µM [19, 23] was 11%, the inhibition at 100 µM [19, 24] was 8% and the GI50 [11] was 1.5 µM. The IC50 [11] was 3.2 µM, the CC50 [11] was 7.1 µM and the TGI [11] was 3.2 µM. For the same molecule, the inhibition at 100 µM [20, 22] was 65%, the inhibition at 100 µM [20, 23] was 66% and the inhibition at 100 µM [20, 24] was 64%. The GI50 [12] was 1.7 µM, the IC50 [12] was 3.1 µM and the CC50 [12] was 6.9 µM. For the same molecule, the TGI [12] was 3.5 µM, the GI50 [13] was 2 µM and the IC50 [13] was 3.8 µM. The CC50 [13] was 27.5 µM, the TGI [13] was 4.9 µM and the GI50 [14] was 2.8 µM. For the same molecule, the IC50 [14] was 4.1 µM, the CC50 [14] was 61.7 µM and the TGI [14] was 7.8 µM. For the same molecule, the IC50 [21] was 22.1 µM, the GI50 [15] was 1.8 µM and the IC50 [15] was 3 µM. It also gave a CC50 [15] of 15.1 µM and a TGI [15] of 4.6 µM.
